# Columns and labels:
# [1] = AUC in C57BL/6 mouse at 44 mg/kg, po via gavage by LC-MS/MS analysis; type: ADME, organism-based; settings: in vivo
# [2] = Intrinsic clearance in human liver microsomes at 0.5 uM preincubated with NADPH and measured up to 30 mins by LC-MS/MS analysis; type: ADME, microsome
# [3] = Half life in C57BL/6 mouse at […], iv by LC-MS/MS analysis; type: ADME, organism-based; settings: in vivo
# [4] = Cmax in C57BL/6 mouse at 44 mg/kg, po via gavage by LC-MS/MS analysis; type: ADME, organism-based; design: dose 44 mg/kg, route oral; settings: in vivo
# [5] = tested on: Mycobacterium tuberculosis; assay: Antibacterial activity against Mycobacterium tuberculosis H37Rv infected in C57BL/6 mouse assessed as efficacious dose casing 2 log reduction in colony forming units administered orally once daily for 8 days starting following day after infection and measured at 24 hrs post last dose; type: functional; settings: po
# Summary of the method: (§1)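 Female C57BL/6 mice, 8−10 weeks old, infected intratracheally with 100 000 CFU of H37Rv. Oral dosing once daily for 8 days began 1 day post-infection. Lungs were harvested 24 h after the last dose, homogenised and plated on 7H11 with 10% OADC and 0.4% charcoal for 18 days at 37 °C. Log10 CFU was fitted to a sigmoidal dose-response curve, and ED99 was defined as a 2-log CFU drop versus untreated.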
# HepG2 [6] = assay: cells; type: ADME, cell-based; settings: Homo sapiens, HepG2, 48 h
# [7] = tested on: Mycobacterium tuberculosis; assay: Antimycobacterial activity against Mycobacterium tuberculosis H37Rv ATCC 25618 after 6 days by resazurin-based assay; type: functional; settings: H37Rv ATCC 25618, 144 h
# [8] = Clearance in C57BL/6 mouse at […], iv by LC-MS/MS analysis; type: ADME, organism-based; settings: in vivo
# [9] = Intrinsic clearance in mouse liver microsomes at 0.5 uM preincubated with NADPH and measured up to 30 mins by LC-MS/MS analysis; type: ADME, microsome
# [10] = tested on: Mycobacterium tuberculosis; assay: Antibacterial activity against Mycobacterium tuberculosis H37Rv infected in C57BL/6 mouse assessed as reduction in colony forming units administered orally once daily for 8 days starting following day after infection and measured at 24 hrs post last dose relative to untreated control; type: functional; summary of the method: as §1
# Mus musculus [11] = assay: Toxicity in Mycobacterium tuberculosis H37Rv infected C57BL/6 mouse assessed as drug tolerability at >50 mg/kg, po administered once daily for 8 days starting following day after infection and measured at 24 hrs post last dose; type: organism-based; settings: in vivo
# [12] = Oral bioavailability in C57BL/6 mouse at 44 mg/kg via gavage by LC-MS/MS analysis; type: ADME, organism-based; settings: in vivo
# [13] = Volume of distribution at steady state in C57BL/6 mouse at […], iv by LC-MS/MS analysis; type: ADME, organism-based; settings: in vivo, read-out: Vdss
# [14] = Cardiotoxicity in New Zealand white perfused rabbit heart left ventricular wedge assessed as prolongation of QT interval at 10 uM by electrophysiology assay; type: toxicity, tissue-based, Oryctolagus cuniculus, Heart left ventricle
# [15] = Cardiotoxicity in New Zealand white perfused rabbit heart left ventricular wedge assessed as prolongation of Tp-e interval time at 10 uM by electrophysiology assay relative to control; type: toxicity, tissue-based, Oryctolagus cuniculus, Heart left ventricle
# [16] = Cardiotoxicity in New Zealand white perfused rabbit heart left ventricular wedge assessed as prolongation of QRS interval time at 30 uM by electrophysiology assay relative to control; type: toxicity, tissue-based, Oryctolagus cuniculus, Heart left ventricle
# [17] = Cardiotoxicity in New Zealand white perfused rabbit heart left ventricular wedge assessed as drug concentration causing prolongation of Tp-e interval time by electrophysiology assay; type: toxicity, tissue-based, Oryctolagus cuniculus, Heart left ventricle
# HepG2 [18] = assay: Cytotoxicity against human HepG2 cells assessed as effect on mitochondrial membrane potential after 48 hrs by TMRM-staining based cell health assay; type: ADME; settings: HepG2, 48 h
# physchem = settings: buffer, pH 7.4
# Mus musculus [19] = assay: AUC in C57BL/6 mouse at 49.2 mg/kg, po via gavage by LC-MS/MS analysis; type: ADME, organism-based; settings: in vivo
# [20] = tested on: Mycobacterium tuberculosis; assay: Antimycobacterial activity against Mycobacterium tuberculosis H37Rv ATCC 25618 assessed as reduction in cell viability after 7 days by bacTiter-Glo assay; type: functional; settings: H37Rv ATCC 25618, 168 h
# Mus musculus [21] = assay: Oral bioavailability in C57BL/6 mouse at 49.2 mg/kg via gavage by LC-MS/MS analysis; type: ADME, organism-based; settings: in vivo
# [22] = Volume of distribution at steady state in C57BL/6 mouse at 4 mg/kg, iv by LC-MS/MS analysis; type: ADME, organism-based; settings: in vivo, read-out: Vdss
# Summary of the method: (§2)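 Female C57BL/6 mice (18−20 g), single intravenous dose in 5% DMSO/20% Encapsin. Tail-vein whole blood (25 μL) was taken from each mouse (n = 5) at 5, 15 and 30 min and 1, 2, 4 and 8 h postdose, and compound concentration was measured in peripheral whole blood.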
# [23] = tested on: Mycobacterium tuberculosis; assay: Antimycobacterial activity against Mycobacterium tuberculosis clinical isolates after 6 days by resazurin-based assay; type: functional; settings: 144 h
# [24] = Half life in C57BL/6 mouse at 4 mg/kg, iv by LC-MS/MS analysis; type: ADME, organism-based; settings: in vivo; summary of the method: as §2
# [25] = Cmax in C57BL/6 mouse at 49.2 mg/kg, po via gavage by LC-MS/MS analysis; type: ADME, organism-based; design: dose 49.2 mg/kg, route oral; settings: in vivo
# [26] = Cytotoxicity against human HepG2 cells after 48 hrs by cellTiter-Glo assay; type: cell-based; settings: read-out: TC50
compound,measurement,setting,value
FC(F)(F)Oc1ccc(Oc2ccc(N3CCC4(CC3)OCCc3sccc34)cc2)cc1,AUC,[1],8740 ng·h/mL
same,CLH,[2],0.6 mL/min/g
same,half-life,[3],3.2 h
same,Cmax,[4],1270 ng/mL
same,ED99,[5],11.6 mg/kg
same,IC50,HepG2 [6],11 µM
same,MIC90,[7],0.06 µM
same,clearance,[8],36.3 mL/min/kg
same,CLH,[9],1.2 mL/min/g
same,Activity,[10],4.2 log10CFU
same,Activity,Mus musculus [11],Non-Toxic
same,bioavailability,[12],42.6%
same,Vd,[13],10.4 L/kg
CC(C)(C)c1ccc(CN2CCC3(CCCCO3)CC2)cc1,CLH,[2],3.2 mL/min/g
same,Activity,[14],12.2%
same,Activity,[15],44.4%
same,Activity,[16],25.4%
same,IC50,HepG2 [6],129 µM
same,MIC90,[7],0.21 µM
same,CLH,[9],18.1 mL/min/g
same,Activity,[17],10 µM
same,IC50,HepG2 [18],135 µM
c1cc2c(s1)CCOC21CCN(Cc2ccc3c(c2)OCCO3)CC1,CLH,[2],25 mL/min/g
same,solubility kinetic at 1 h,physchem,266 µM
same,AUC,Mus musculus [19],1780 ng·h/mL
same,MIC80,[20],0.25 µM
same,F,Mus musculus [21],14.6%
same,Vd,[22],7.4 L/kg
same,MIC90,[7],0.3 µM
same,CLH,[9],> 30 mL/min/g
same,MIC90,[23],0.6 µM
same,half-life,[24],0.7 h
same,Cmax,[25],470 ng/mL
same,CC50 at 48 h,[26],36 µM

# — ChEMBL document CHEMBL4257587 (J Med Chem, 2018)
